# Assay results collected from several papers.
# Each line is one published result; the experiments were not run side by side.
# Target: Death-associated protein kinase 1 (DAPK1, Homo sapiens, UniProt P53355)
SMILES,observed,mode,technique,concentration,endpoint,result
Nc1ncc(-c2nc(N3CCOCC3)nc(N3CCOCC3)n2)c(C(F)F)n1,binding,,competition with immobilised ligand,10 µM,remaining binding,94%
O=c1[nH]c2ccccc2n1C1CCN(Cc2ccc(-c3[nH]c4cc5ncnc5cc4nc3-c3ccccc3)cc2)CC1,cell-free assay,,,0.5 µM,remaining signal,82.9%
Cc1nn(C)cc1-c1nc2c(N3CCN(Cc4ccc(Cl)cc4)CC3)c(Cl)cnc2[nH]1,binding,,competition with immobilised ligand,1 µM,remaining binding,80%
CC(C)(C)c1cc(C=C(C#N)C#N)cc(Br)c1O,enzyme activity,inhibitor,,0.5 µM,remaining activity,85.9%
Cn1cc(-c2cccc(N3CCc4c(sc5c4CC(C)(C)C5)C3=O)c2CO)cc(Nc2ccncn2)c1=O,enzyme activity,inhibitor,,1 µM,inhibition,1%
Cn1cncc1[C@](O)(COc1ccc(C#N)cc1-c1ccc(OC(F)(F)F)cc1)c1ccc(C#N)cc1,cell-free assay,,competition with immobilised ligand,1 µM,remaining binding,84%
Cn1cc(-c2cc(F)cc(N3CCn4c(cc5c4CCCC5)C3=O)c2CO)cc(Nc2ccc(N3CCN(C4COC4)CC3)cn2)c1=O,enzyme activity,inhibitor,,0.1 µM,inhibition,8%
COc1cc(Nc2ncc(F)c(Nc3ccc4c(n3)NC(=O)C(C)(C)O4)n2)cc(OC)c1OC,binding,,competition with immobilised ligand,10 µM,inhibition,97%
COc1ncccc1-c1cnn2ccc(N3CCN(C(=O)OC(C)C)CC3)nc12,binding,,competition with immobilised ligand,1 µM,remaining binding,82%
